Assay results taken from ChEMBL document CHEMBL3826885, “Similarities and differences in affinity and binding modes of tricyclic pyrimido- and pyrazinoxanthines at human and rat adenosine receptors” (Bioorg Med Chem, 2016).
In brackets after ≈: the same amount, converted by molar mass.

Legend:
Adenosine receptor A2a [1] = biological target: Adenosine receptor A2a (Rattus norvegicus, UniProt P30543); test: Displacement of [3H]MSX2 from adenosine receptor A2a in rat brain striatal membranes; assay type: cell membranes, Membrane
Sequence of Adenosine receptor A2a (Rattus norvegicus, UniProt P30543) (P30543 whole entry): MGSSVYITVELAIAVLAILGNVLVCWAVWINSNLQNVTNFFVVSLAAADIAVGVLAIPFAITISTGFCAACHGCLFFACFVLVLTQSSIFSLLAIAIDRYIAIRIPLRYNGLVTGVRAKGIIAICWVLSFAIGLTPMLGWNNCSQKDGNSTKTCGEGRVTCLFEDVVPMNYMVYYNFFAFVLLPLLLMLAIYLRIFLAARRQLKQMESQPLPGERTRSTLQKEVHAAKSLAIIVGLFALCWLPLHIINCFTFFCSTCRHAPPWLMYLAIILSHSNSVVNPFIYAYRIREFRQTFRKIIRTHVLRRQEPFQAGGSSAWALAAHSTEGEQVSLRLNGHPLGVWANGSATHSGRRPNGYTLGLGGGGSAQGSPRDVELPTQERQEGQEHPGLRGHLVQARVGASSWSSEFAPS
Summary of the method: (§1)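 Native rat receptors: A1 in brain cortical membranes with [3H]CCPA, A2A in brain striatal membranes, from frozen unstripped rat brains. Compounds were first screened at a single high concentration in three independent experiments. Active compounds then had full inhibition curves over at least 3 orders of magnitude of concentration.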

[2] = biological target: T1, Adenosine receptor A2b (Homo sapiens) (UniProt P29275); test: Displacement of [3H]PSB-603 from recombinant human adenosine receptor A2b expressed in CHO cell membranes at 1 uM
T1 sequence (whole entry): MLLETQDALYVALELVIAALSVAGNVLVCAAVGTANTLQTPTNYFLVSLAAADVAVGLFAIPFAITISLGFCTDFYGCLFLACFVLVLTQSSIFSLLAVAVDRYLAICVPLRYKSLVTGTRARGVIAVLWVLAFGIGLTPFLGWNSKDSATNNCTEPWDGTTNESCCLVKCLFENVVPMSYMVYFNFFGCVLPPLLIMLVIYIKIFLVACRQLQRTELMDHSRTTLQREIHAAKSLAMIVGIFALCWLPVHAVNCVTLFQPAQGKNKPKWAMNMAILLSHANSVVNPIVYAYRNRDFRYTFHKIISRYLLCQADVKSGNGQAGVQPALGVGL
Summary of the method: (§2)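 Membranes came from CHO cells expressing recombinant receptors (human A1, A2A, A2B, A3; rat A2B, A3). Radioligands were [3H]CCPA for A1 and [3H]PSB-11 or [3H]NECA for A3. A single high concentration was screened first, in three experiments for A1/A2A and two for A2B/A3. Full inhibition curves spanning at least 3 log units were run for potent compounds.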

Adenosine receptor A1 [3] = biological target: T2, Adenosine receptor A1 (Rattus norvegicus, UniProt P25099); test: Displacement of [3H]CCPA from adenosine receptor A1 in rat brain cortical membranes; assay type: cell membranes
T2 sequence (P25099 whole entry): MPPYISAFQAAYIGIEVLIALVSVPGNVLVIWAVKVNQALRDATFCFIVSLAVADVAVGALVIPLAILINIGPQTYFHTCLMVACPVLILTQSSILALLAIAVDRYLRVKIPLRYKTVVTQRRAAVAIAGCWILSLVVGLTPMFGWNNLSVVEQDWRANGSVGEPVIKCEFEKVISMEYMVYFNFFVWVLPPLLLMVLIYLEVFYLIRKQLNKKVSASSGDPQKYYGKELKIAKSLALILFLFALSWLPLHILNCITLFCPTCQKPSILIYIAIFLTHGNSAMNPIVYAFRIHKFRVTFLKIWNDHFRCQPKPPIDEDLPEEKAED
Summary of the method: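 Native rat receptors: A1 in brain cortical membranes with [3H]CCPA, A2A in brain striatal membranes, from frozen unstripped rat brains. Compounds were first screened at a single high concentration in three independent experiments.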

[4] = biological target: Adenosine receptor A2a (Rattus norvegicus) (UniProt P30543); test: Displacement of [3H]MSX2 from Adenosine receptor A2a in rat brain striatal membranes at 1 uM; assay type: cell membranes; details: Membrane; summary of the method: as §1
Sequence of Adenosine receptor A2a (Rattus norvegicus) (P30543 whole entry): as the sequence (P30543 whole entry) above

[5] = biological target: T3, Adenosine receptor A1 (Rattus norvegicus) (UniProt P25099); test: Displacement of [3H]CCPA from adenosine receptor A1 in rat brain cortical membranes at 1 uM; assay type: cell membranes; summary of the method: as §1
T3 sequence (whole entry): T2 sequence (P25099 whole entry)

Adenosine receptor A3 [6] = biological target: T4, Adenosine receptor A3 (Homo sapiens, UniProt P0DMS8); test: Displacement of [3H]PSB-11 from recombinant human adenosine receptor A3 expressed in CHO cell membranes
T4 sequence (P0DMS8 whole entry): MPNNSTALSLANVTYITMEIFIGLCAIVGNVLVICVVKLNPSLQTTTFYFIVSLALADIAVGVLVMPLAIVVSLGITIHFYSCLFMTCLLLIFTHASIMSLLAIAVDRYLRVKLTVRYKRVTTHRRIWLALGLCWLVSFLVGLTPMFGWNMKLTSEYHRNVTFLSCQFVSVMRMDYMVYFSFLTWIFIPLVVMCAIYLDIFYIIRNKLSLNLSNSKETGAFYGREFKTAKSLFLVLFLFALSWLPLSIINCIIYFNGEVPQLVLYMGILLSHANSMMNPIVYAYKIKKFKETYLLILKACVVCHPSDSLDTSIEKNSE

Adenosine receptor A2b [7] = biological target: T5, Adenosine receptor A2b (Homo sapiens, UniProt P29275); test: Displacement of [3H]PSB-603 from recombinant human adenosine receptor A2b expressed in CHO cell membranes
T5 sequence (P29275 whole entry): T1 sequence (whole entry)
Summary of the method: (§3)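 Membranes came from CHO cells expressing recombinant receptors (human A1, A2A, A2B, A3; rat A2B, A3). Radioligands were [3H]CCPA for A1 and [3H]PSB-11 or [3H]NECA for A3. A single high concentration was screened first, in three experiments for A1/A2A and two for A2B/A3.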

[8] = biological target: T6, Adenosine receptor A3 (Homo sapiens) (UniProt P0DMS8); test: Displacement of [3H]PSB11 from recombinant human adenosine receptor A3 expressed in CHO cell membranes at 1 uM; summary of the method: as §2
T6 sequence (whole entry): T4 sequence (P0DMS8 whole entry)

[9] = Solubility of compound in water at 20 degC by UV-spectroscopic analysis; assay type: physicochemical
Summary of the method: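 Suspensions were boiled 5 min, left overnight at 20 °C, and filtered. Filtrates were diluted 10-80-fold in MeOH and read by UV in MeOH/H2O (90% v/v). Concentration came from standard curves of seven concentrations from 10^-3 to 10^-1 mg/mL, using linear regression of two neighbouring points and multiplying by the dilution.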

[10] = biological target: Adenosine receptor A2a (Rattus norvegicus) (UniProt P30543); test: Displacement of [3H]MSX2 from Adenosine receptor A2a in rat brain striatal membranes at 10 uM; assay type: cell membranes; details: Membrane; summary of the method: as §1
[11] = biological target: T3, Adenosine receptor A1 (Rattus norvegicus); test: Displacement of [3H]CCPA from adenosine receptor A1 in rat brain cortical membranes at 10 uM; assay type: cell membranes; summary of the method: as §1
Adenosine receptor A1 [12] = biological target: T7, Adenosine receptor A1 (Homo sapiens, UniProt P30542); test: Displacement of [3H]CCPA from recombinant human adenosine receptor A1 expressed in CHO cell membranes; summary of the method: as §2
T7 sequence (P30542 whole entry): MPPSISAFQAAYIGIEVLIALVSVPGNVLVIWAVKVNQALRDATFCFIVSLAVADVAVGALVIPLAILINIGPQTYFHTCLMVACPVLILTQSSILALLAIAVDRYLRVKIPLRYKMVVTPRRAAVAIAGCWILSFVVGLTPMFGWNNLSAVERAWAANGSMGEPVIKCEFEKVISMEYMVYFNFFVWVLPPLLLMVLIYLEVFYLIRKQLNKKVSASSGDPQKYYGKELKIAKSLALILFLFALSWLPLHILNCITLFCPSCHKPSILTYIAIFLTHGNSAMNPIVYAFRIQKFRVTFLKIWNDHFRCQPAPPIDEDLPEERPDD

Adenosine receptor A2a [13] = biological target: T8, Adenosine receptor A2a (Homo sapiens, UniProt P29274); test: Displacement of [3H]MSX2 from recombinant human adenosine receptor A2a expressed in CHO cell membranes; summary of the method: as §2
T8 sequence (P29274 whole entry): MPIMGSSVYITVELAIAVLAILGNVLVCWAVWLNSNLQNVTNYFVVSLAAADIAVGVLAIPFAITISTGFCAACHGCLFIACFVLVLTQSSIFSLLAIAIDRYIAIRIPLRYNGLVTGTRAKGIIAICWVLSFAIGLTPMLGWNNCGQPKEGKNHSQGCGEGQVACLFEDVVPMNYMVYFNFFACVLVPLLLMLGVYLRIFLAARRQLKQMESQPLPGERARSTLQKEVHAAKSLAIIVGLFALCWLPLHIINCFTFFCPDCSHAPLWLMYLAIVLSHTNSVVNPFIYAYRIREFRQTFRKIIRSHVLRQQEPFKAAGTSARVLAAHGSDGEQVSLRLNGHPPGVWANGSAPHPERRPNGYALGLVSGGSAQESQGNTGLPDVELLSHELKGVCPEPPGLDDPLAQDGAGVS

Adenosine receptor A3 [14] = biological target: T9, Adenosine receptor A3 (Rattus norvegicus, UniProt P28647); test: Displacement of [3H]NECA from recombinant rat adenosine receptor A3 expressed in CHO cell membranes; summary of the method: as §3
T9 sequence (P28647 whole entry): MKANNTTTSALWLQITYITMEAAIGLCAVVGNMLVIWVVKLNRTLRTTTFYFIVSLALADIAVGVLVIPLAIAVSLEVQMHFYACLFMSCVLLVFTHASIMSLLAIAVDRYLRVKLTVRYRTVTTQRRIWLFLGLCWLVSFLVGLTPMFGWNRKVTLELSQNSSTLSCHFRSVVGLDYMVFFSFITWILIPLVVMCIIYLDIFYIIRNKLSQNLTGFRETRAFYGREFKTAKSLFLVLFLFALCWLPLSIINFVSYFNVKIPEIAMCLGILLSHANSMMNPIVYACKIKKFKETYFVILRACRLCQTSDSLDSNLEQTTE

Adenosine receptor A2b [15] = biological target: T10, Adenosine receptor A2b (Rattus norvegicus, UniProt P29276); test: Displacement of [3H]PSB-603 from recombinant rat adenosine receptor A2b expressed in CHO cell membranes; summary of the method: as §3
T10 sequence (P29276 whole entry): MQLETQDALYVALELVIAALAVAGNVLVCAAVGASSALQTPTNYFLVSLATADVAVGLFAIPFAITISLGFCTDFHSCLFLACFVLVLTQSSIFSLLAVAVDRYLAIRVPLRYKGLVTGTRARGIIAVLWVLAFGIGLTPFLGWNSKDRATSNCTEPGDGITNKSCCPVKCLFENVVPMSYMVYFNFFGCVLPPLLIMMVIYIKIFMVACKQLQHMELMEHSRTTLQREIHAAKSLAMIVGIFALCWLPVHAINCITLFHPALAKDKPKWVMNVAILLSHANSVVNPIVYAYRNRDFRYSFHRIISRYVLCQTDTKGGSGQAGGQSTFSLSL

[16] = biological target: T11, Adenosine receptor A3 (Rattus norvegicus) (UniProt P28647); test: Displacement of [3H]NECA from recombinant rat adenosine receptor A3 expressed in CHO cell membranes at 1 uM; summary of the method: as §2
T11 sequence (whole entry): T9 sequence (P28647 whole entry)

[17] = biological target: T12, Adenosine receptor A2b (Rattus norvegicus) (UniProt P29276); test: Displacement of [3H]PSB-603 from recombinant rat adenosine receptor A2b expressed in CHO cell membranes at 1 uM; summary of the method: as §2
T12 sequence (whole entry): T10 sequence (P29276 whole entry)

Adenosine receptor A2a [18] = biological target: T8, Adenosine receptor A2a; test: Displacement of [3H]MSX2 from recombinant human adenosine receptor A2a expressed in CHO cell membranes at 1 uM; summary of the method: as §2
[19] = biological target: T13, Adenosine receptor A1 (Homo sapiens) (UniProt P30542); test: Displacement of [3H]CCPA from recombinant human adenosine receptor A1 expressed in CHO cell membranes at 1 uM; summary of the method: as §2
T13 sequence (whole entry): T7 sequence (P30542 whole entry)

Adenosine receptor A2a [20] = biological target: T8, Adenosine receptor A2a; test: Antagonist activity at human adenosine receptor A2a expressed in CHO cell membranes assessed as inhibition of NECA-induced cAMP accumulation incubated for 15 mins in presence of [3H]cAMP by liquid scintillation counting; assay type: functional
Summary of the method: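 Stably transfected CHO cells (human A2A or A2B) grown in DMEM-F12 with 10% FCS at 37 °C, 5% CO2. The cells were seeded at 200,000/well, washed after 24 h and held 2 h in HBSS (pH 7.3) with 1 U/ml adenosine deaminase. Ro20-1724 was added to 40 µM final for 15 min, then NECA dilutions ± one fixed test concentration in 2.5% DMSO, in duplicate.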

SMILES | Ki (Adenosine receptor A2a [1]) | inhibition [2] | Ki (Adenosine receptor A1 [3]) | inhibition [4] | inhibition [5] | Ki (Adenosine receptor A3 [6]) | Ki (Adenosine receptor A2b [7]) | inhibition [8] | solubility [9] | other results
CCCn1c(=O)c2c(nc3n2CCCN3c2ccc(OCCN(CC)CC)cc2)n(CCC)c1=O | 1790 nM | 22% | 567 nM | 51% | 30% | > 1000 nM | > 1000 nM | 20% | 260 µg/mL (≈ 539 µM) | –
Cn1c(=O)c2c(nc3n2CCN(CCc2ccc(O)cc2)C3)n(C)c1=O | > 10000 nM | – | > 1000 nM | – | – | > 1000 nM | > 1000 nM | 3% | – | inhibition [10]: 35%; inhibition ([11]; 1 uM, in the assay text read “at 1 uM” for “at 10 uM”): 4%
CCCCn1c(=O)c2c(nc3n2CCCN3c2ccc(OCCN(CC)CC)cc2)n(CCCC)c1=O | 1460 nM | 6% | 137 nM | 49% | 55% | > 1000 nM | > 1000 nM | 44% | – | Ki (Adenosine receptor A1 [12]): 1190 nM; Ki (Adenosine receptor A2a [13]): 1010 nM; Ki (Adenosine receptor A3 [14]): > 1000 nM; Ki (Adenosine receptor A2b [15]): > 1000 nM; inhibition [16]: 16%; inhibition [17]: 6%; inhibition (Adenosine receptor A2a [18]): 54%; inhibition [19]: 30%
CCN(CC)CCOc1ccc(CCN2CCn3c(nc4c3c(=O)n(C)c(=O)n4C)C2)cc1 | 7850 nM | 19% | > 10000 nM | – | – | > 1000 nM | > 1000 nM | 0% | – | inhibition ([11]; 10 uM): 42%
Cn1c(=O)c2c(nc3n2CCN(CCc2ccc(OCCN4CCOCC4)cc2)C3)n(C)c1=O | 11500 nM | 4% | > 10000 nM | – | – | > 1000 nM | > 1000 nM | 3% | – | inhibition ([11]; 10 uM): 22%
COc1ccc(CCN2CCCn3c2nc2c3c(=O)n(C)c(=O)n2C)cc1 | – | – | – | – | – | – | – | – | 63 µg/mL (≈ 171 µM) | –
COc1ccc(N2CCCn3c2nc2c3c(=O)n(C)c(=O)n2C)cc1 | – | – | – | – | – | – | – | – | 51 µg/mL (≈ 149 µM) | –
CCCCn1c(=O)c2c(nc3n2CCCN3c2ccc(OCCN(C)C)cc2)n(CCCC)c1=O | 1050 nM | 40% | 56 nM | 47% | 72% | > 1000 nM | > 1000 nM | 38% | 255 µg/mL (≈ 528 µM) | Ki (Adenosine receptor A1 [12]): 539 nM; Ki (Adenosine receptor A2a [13]): 1030 nM; Ki (Adenosine receptor A3 [14]): > 1000 nM; Ki (Adenosine receptor A2b [15]): > 1000 nM; inhibition [16]: 15%; inhibition [17]: 9%; inhibition (Adenosine receptor A2a [18]): 52%; inhibition [19]: 43%
Cn1c(=O)c2c(nc3n2CCCN3CCc2ccc(O)cc2)n(C)c1=O | – | – | – | – | – | – | – | – | – | Kb (Adenosine receptor A2a [20]): 2220 nM
